Data set [1] is described as follows: Elimination half life in Paua New Guinean children with uncomplicated malaria at 10 mg/kg daily for 3 days. The settings on record: human, in vivo, read-out: beta t1/2 (converted). It is filed as ADME, organism-based. Further details: dose 10 mg/kg. An outline of the steps:
(§1)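 Children aged 5–10 y with uncomplicated malaria took oral CQ at 10 mg base/kg daily at 0, 24 and 48 h, with single-dose SP given alongside the first dose, without fasting. Heparin plasma was sampled serially to day 42, stored at −80°C, extracted with t-butyl methyl ether, and measured by HPLC-UV at 340 nm. Two-compartment model fitting used 1/y2 weighting.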

The nature of data set [2]: Volume of distribution at steady state with respect to bioavailability in Paua New Guinean children with uncomplicated malaria at 10 mg/kg daily for 3 days. It is filed as ADME, organism-based. The settings on record: human, in vivo, read-out: Vc/F. An outline of the steps: as §1
The nature of data set [3]: AUC (0 to 42 days) in Paua New Guinean children with uncomplicated malaria at 10 mg/kg daily for 3 days. It is filed as ADME, organism-based. Set-up: time < 1008 hr, dose 10 mg/kg. The settings on record: human, plasma. An outline of the steps:
as §1

Data set [4] in a line: Apparent clearance with respect to bioavailability in human. It is filed as ADME, organism-based. As to conditions: in vivo.
For data set [5], the system named is Homo sapiens. The data set can be described thus: AUC (0 to infinity) in Paua New Guinean children with uncomplicated malaria at 10 mg/kg daily for 3 days. It is filed as ADME, organism-based, Plasma. Set-up: time infinity, dose 10 mg/kg. As to conditions: in vivo, 72 h. An outline of the steps: as §1
The subject of data set [6] is Homo sapiens. The data set can be described thus: Tlag in Paua New Guinean children with uncomplicated malaria at 10 mg/kg daily for 3 days. It is filed as ADME, organism-based. Further details: dose 10 mg/kg. The settings on record: in vivo, 72 h. An outline of the steps:
as §1

Data set [7] is described as follows: Apparent clearance with respect to bioavailability in human with malaria. It is filed as ADME, organism-based. The settings on record: in vivo.
In data set [8] the test system is Plasmodium falciparum. Nature of the data set: Antiplasmodial activity against chloroquine-sensitive Plasmodium falciparum. It is filed as functional, organism-based.
Data set [9] is described as follows: AUC (0 to 42 days) in Paua New Guinean children with uncomplicated malaria. It is filed as ADME, organism-based. The settings on record: human, plasma. Further details: time < 1008 hr.
Data set [10] in a line: Elimination half life in Paua New Guinean children with uncomplicated malaria. The settings on record: human, in vivo; read-out: beta t1/2 (converted). It is filed as ADME, organism-based.
Data set [11] is described as follows: AUC (0 to infinity) in Paua New Guinean children with uncomplicated malaria. It is filed as ADME, organism-based. Further details: time infinity. The settings on record: human, plasma.
Data set [12] deals with Plasmodium falciparum. The data set can be described thus: Antiplasmodial activity against chloroquine-resistant Plasmodium falciparum. It is filed as functional, organism-based.
Data set [13] in a line: Apparent clearance with respect to bioavailability in human after fat meal using non-compartmental analysis. As to conditions: in vivo. It is filed as ADME, organism-based.
Data set [14] is described as follows: Volume of distribution at steady state with respect to bioavailability in Paua New Guinean children with uncomplicated malaria at 20 mg/kg daily for 3 days. The settings on record: human, in vivo, read-out: Vc/F. It is filed as ADME, organism-based. The method, boiled down:
(§2)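 Children aged 5–10 y with uncomplicated malaria were given oral DHA-PQ at PQ phosphate 20 mg/kg (11.5 mg base/kg) daily at 0, 24 and 48 h, swallowed with water, without fasting. Sampling was serial to day 42. Heparin plasma was stored at −80°C, extracted with hexane-isoamyl alcohol, and assayed by HPLC with UV detection at 340 nm. Parameters came from a two-compartment model with 1/y2 weighting.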

Data set [15] in a line: AUC (0 to 42 days) in Paua New Guinean children with uncomplicated malaria at 20 mg/kg daily for 3 days. It is filed as ADME, organism-based. Set-up: time < 1008 hr, dose 20 mg/kg. As to conditions: human, plasma. An outline of the steps: as §2
Data set [16] in a line: Elimination half life in Cambodian children with malaria. It is filed as ADME, organism-based. As to conditions: human, in vivo; read-out: beta t1/2 (converted).
For data set [17], the species on record is Homo sapiens. The data set can be described thus: Volume of distribution at steady state with respect to bioavailability in human after fat meal using non-compartmental analysis. It is filed as ADME, organism-based. The settings on record: in vivo.
A short description of data set [18]: Apparent clearance with respect to bioavailability in Vietnamese human. It is filed as ADME, organism-based. As to conditions: in vivo.
Data set [19] in a line: Volume of distribution at steady state with respect to bioavailability in Vietnamese human. It is filed as ADME, organism-based. The settings on record: in vivo, read-out: Vc/F.
Data set [20] in a line: Volume of distribution at steady state with respect to bioavailability in Cambodian children with malaria. It is filed as ADME, organism-based. As to conditions: human, in vivo; read-out: Vc/F.
The nature of data set [21]: AUC (0 to infinity) in Paua New Guinean children with uncomplicated malaria at 20 mg/kg daily for 3 days. It is filed as ADME, organism-based. The settings on record: human, plasma. Further details: time infinity, dose 20 mg/kg. An outline of the steps: as §2
The nature of data set [22]: Apparent clearance with respect to bioavailability in human after fasting using non-compartmental analysis. As to conditions: in vivo. It is filed as ADME, organism-based.
Data set [23] relates to Homo sapiens. Nature of the data set: Tlag in Paua New Guinean children with uncomplicated malaria at 20 mg/kg daily for 3 days. It is filed as ADME, organism-based. Set-up: dose 20 mg/kg. As to conditions: in vivo, 72 h. The method, boiled down: as §2
A short description of data set [24]: Apparent clearance with respect to bioavailability in Paua New Guinean children with uncomplicated malaria at 20 mg/kg daily for 3 days. It is filed as ADME, organism-based. As to conditions: human, in vivo. The method, boiled down: as §2
Data set [25] in a line: Elimination half life in Paua New Guinean children with uncomplicated malaria at 20 mg/kg daily for 3 days. As to conditions: human, in vivo, read-out: beta t1/2 (converted). It is filed as ADME, organism-based. Set-up: dose 20 mg/kg. The method, boiled down: as §2

What is called AUC is the area under the concentration-time curve, a measure of exposure. The low end stands for low exposure, the high end for high exposure. As a reminder, the CL/F is the apparent clearance, not corrected for the fraction that reaches the circulation. One may read the IC50 as the concentration that gives 50% inhibition. Read a low IC50 as higher potency. In general, AUC(0-t) refers to exposure summed from dosing to a finite time, without extrapolation to infinity. Higher therefore signals more exposure. One may read the AUC(0-inf) as total exposure, with the tail of the curve extrapolated. Higher therefore signals high exposure.

Turning to `CCN(CC)CCCC(C)Nc1ccnc2cc(Cl)ccc12` (configuration not stated) [CHLOROQUINE], the half-life in data set [1] was 9.71 days. Moreover, the Vd/F in [2] came to 154 L/kg. For the same molecule, the AUC at 1008 h in data set [3] is 117 µM·h. For the same molecule, the CL/F in data set [4] and in data set [7] was 2.17 mL/min/kg in each case. The AUC in the data set on Homo sapiens [5] was determined as 122.5 µM·h. In the data set with Homo sapiens [6], the Tlag stood at 0.55 h.
As to `CCNCCCC(C)Nc1ccnc2cc(Cl)ccc12` (configuration not stated) [DESETHYLCHLOROQUINE], the IC50 with Plasmodium falciparum [8] stood at 17.8 nM; in the data set with Plasmodium falciparum [12], 37.4 nM. Besides, the AUC(0-t) at 1008 h in data set [9] was found to be 83.6 µM·h. Moreover, the half-life in data set [10] is 12.1 days. For the same molecule, the AUC(0-inf) in data set [11] amounted to 98.5 µM·h.
With `Clc1ccc2c(N3CCN(CCCN4CCN(c5ccnc6cc(Cl)ccc56)CC4)CC3)ccnc2c1` [PIPERAQUINE], the CL/F is 10 mL/min/kg in [13], 16.2 mL/min/kg in data set [18], 19 mL/min/kg in data set [22] and 14.2 mL/min/kg in data set [24]. The figures for the IC50 in the data set on Plasmodium falciparum [8] and in the data set with Plasmodium falciparum [12] were 35.5 nM and 40.7 nM, respectively. The Vd/F worked out at 431 L/kg in [14], 103 L/kg in data set [19] and 614 L/kg in data set [20]. Besides, the AUC at 1008 h in [15] amounted to 76.4 µM·h. The half-life in data set [16] is 13.5 days; in [25], 17.2 days. For the same molecule, the Vc/F in the data set listed under Homo sapiens [17] turned out to be 365 L/kg. The same molecule showed an AUC(0-inf) in data set [21] of 87.4 µM·h. In the data set with Homo sapiens [23], this molecule yielded a Tlag of 0.89 h.

(Values after ChEMBL document CHEMBL1151466 (Antimicrob Agents Chemother, 2008).)
